From ChEMBL document CHEMBL1144382, “Discovery and optimisation of potent, selective, ethanolamine inhibitors of bacterial phenylalanyl tRNA synthetase” (Bioorg Med Chem Lett, 2005)

Key:
[1] = biological target: T1, Phenylalanine--tRNA ligase alpha subunit (Staphylococcus aureus, UniProt P68849); experiment: Inhibitory concentration against Staphylococcus aureus Phenylalanyl-tRNA synthetase
T1 sequence (P68849 whole entry): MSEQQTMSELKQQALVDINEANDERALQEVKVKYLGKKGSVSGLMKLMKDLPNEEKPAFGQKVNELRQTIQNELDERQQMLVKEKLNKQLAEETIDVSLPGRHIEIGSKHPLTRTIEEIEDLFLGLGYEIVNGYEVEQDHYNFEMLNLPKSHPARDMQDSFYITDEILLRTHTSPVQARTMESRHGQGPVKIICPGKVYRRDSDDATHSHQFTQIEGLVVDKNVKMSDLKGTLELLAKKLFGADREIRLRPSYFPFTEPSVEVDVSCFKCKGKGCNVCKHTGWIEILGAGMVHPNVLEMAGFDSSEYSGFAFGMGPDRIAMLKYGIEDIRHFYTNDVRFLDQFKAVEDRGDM
Method in brief: (§1)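 Recombinant bacterial FRS (S. aureus WCUH29 enzyme cloned and overexpressed in E. coli; S. pneumoniae and H. influenzae enzymes overexpressed and purified the same way). IC50 from the full aminoacylation reaction with SPA read-out. Phenylalanine was held at the Km of each enzyme.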

[2] = biological target: T2, Phenylalanine--tRNA ligase alpha subunit (Haemophilus influenzae (strain ATCC 51907 / DSM 11121 / KW20 / Rd), UniProt P43819); experiment: Inhibitory concentration against Haemophilus influenzae Phenylalanyl-tRNA synthetase; method in brief: as §1
T2 sequence (P43819 whole entry): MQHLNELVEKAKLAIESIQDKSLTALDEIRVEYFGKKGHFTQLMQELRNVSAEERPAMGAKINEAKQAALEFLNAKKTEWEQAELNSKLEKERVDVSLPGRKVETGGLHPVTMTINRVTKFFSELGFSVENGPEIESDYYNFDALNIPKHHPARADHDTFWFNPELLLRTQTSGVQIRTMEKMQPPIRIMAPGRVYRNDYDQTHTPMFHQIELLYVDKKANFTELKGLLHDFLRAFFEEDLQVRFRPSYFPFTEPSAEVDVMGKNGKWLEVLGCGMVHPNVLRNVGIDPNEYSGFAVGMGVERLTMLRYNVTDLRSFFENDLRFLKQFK

[3] = biological target: T3, Phenylalanine--tRNA ligase alpha subunit (Streptococcus pneumoniae serotype 4 (strain ATCC BAA-334 / TIGR4), UniProt Q97S36); experiment: Inhibitory concentration against Streptococcus pneumoniae Phenylalanyl-tRNA synthetase; method in brief: as §1
T3 sequence (Q97S36 whole entry): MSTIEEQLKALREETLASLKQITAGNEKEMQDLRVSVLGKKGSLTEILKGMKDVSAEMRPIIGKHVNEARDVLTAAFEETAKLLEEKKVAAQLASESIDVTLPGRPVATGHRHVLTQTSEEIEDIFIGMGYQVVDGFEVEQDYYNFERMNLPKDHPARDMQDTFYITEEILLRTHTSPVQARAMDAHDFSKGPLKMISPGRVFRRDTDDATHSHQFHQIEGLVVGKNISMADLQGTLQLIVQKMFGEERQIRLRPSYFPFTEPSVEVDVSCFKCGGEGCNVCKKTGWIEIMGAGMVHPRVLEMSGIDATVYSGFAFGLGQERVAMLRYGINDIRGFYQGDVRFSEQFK

[4] = biological target: T1, Phenylalanine--tRNA ligase alpha subunit; experiment: Inhibitory concentration against […] Phenylalanyl-tRNA synthetase
Method in brief: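 Recombinant S. aureus WCUH29 FRS, cloned and overexpressed in E. coli, then purified. IC50 measured in the full aminoacylation reaction with SPA readout. Phenylalanine set at the enzyme's Km.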

[5] = biological target: T2, Phenylalanine--tRNA ligase alpha subunit; experiment: Inhibitory concentration against Haemophilus influenzae Phenylalanyl-tRNA synthetase; NI=no inhibition at 300 nM
Method in brief: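 Recombinant FRS from the named species, overexpressed in E. coli and purified. IC50 measured in the full aminoacylation reaction with SPA readout. Phenylalanine set at the Km of each enzyme.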

[6] = biological target: T4, Phenylalanine--tRNA ligase, mitochondrial (Rattus norvegicus, UniProt Q6AYQ3); experiment: Inhibitory concentration against Phenylalanyl-tRNA synthetase from rat liver
T4 sequence (Q6AYQ3 whole entry): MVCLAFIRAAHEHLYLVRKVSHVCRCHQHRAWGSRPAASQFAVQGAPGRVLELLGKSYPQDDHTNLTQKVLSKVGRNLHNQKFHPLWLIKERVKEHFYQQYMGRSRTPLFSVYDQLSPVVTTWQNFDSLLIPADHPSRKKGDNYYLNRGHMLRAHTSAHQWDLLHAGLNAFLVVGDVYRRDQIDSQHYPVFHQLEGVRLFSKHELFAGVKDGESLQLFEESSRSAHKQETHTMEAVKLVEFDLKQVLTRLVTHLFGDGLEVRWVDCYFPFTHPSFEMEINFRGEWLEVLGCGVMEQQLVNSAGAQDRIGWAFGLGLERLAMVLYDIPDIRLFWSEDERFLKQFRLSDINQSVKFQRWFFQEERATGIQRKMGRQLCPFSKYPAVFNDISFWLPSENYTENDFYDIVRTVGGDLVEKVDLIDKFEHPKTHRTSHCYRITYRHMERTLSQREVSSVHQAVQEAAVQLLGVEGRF
Method in brief: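 Mammalian FRS isolated from rat liver; IC50 determined to assess selectivity against the bacterial enzyme.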

Row | Compound | IC50 [1] | other results
1 | C=CCOc1ccccc1CNCC(O)c1cccc(C(F)(F)F)c1 (stereo not given) | 58 nM | 
2 | COc1ccccc1CNCC(O)c1cc(C(F)(F)F)ccc1C(F)(F)F (stereo not given) | > 10000 nM | 
3 | CCNC(=O)COc1ccccc1CNCC(O)c1cc(Br)cs1 (stereo not given) | 32 nM | 
4 | CNC(=O)CNC(=O)COc1ccccc1CNCC(O)c1cc(Br)cs1 (stereo not given) | 120 nM | 
5 | COc1ccccc1CNCC(O)c1cc(Br)cs1 (stereo not given) | 50 nM | 
6 | OC(CNCc1ccccc1OC(F)F)c1cccc(C(F)(F)F)c1 (stereo not given) | 260 nM | 
7 | COc1ccccc1CNCC(O)c1ccc(C(F)(F)F)cc1 (stereo not given) | > 10000 nM | 
8 | OC(CNCc1ccccc1OCCN1CCOCC1)c1cc(Br)cs1 (stereo not given) | 18 nM | 
9 | CN(CCO)C(=O)COc1ccccc1CNCC(O)c1cc(Br)cs1 (stereo not given) | 110 nM | 
10 | CNC(=O)CNC(=O)CCCOc1ccccc1CNCC(O)c1cc(Br)cs1 (stereo not given) | 30 nM | 
11 | NCCCCOc1ccccc1CNCC(O)c1cc(Br)cs1 (stereo not given) | 22 nM | 
12 | COc1ccccc1CNCC(O)c1ccccc1C(F)(F)F (stereo not given) | > 10000 nM | 
13 | Oc1ccccc1CNCC(O)c1cccc(C(F)(F)F)c1 (stereo not given) | 100 nM | 
14 | CN(CCO)C(=O)CCCOc1ccccc1CNCC(O)c1cc(Br)cs1 (stereo not given) | 26 nM | 
15 | OC(CNCc1ccccc1)c1cccc(C(F)(F)F)c1 (stereo not given) | 160 nM | IC50 [4]: 160 nM; IC50 [5]: No inhibition
16 | CN(CCO)C(=O)CCOc1ccccc1CNCC(O)c1cc(Br)cs1 (stereo not given) | 25 nM | 
17 | COc1ccccc1CNCC(O)c1cccc(C)c1 (stereo not given) | 110 nM | 
18 | CNC(=O)CNC(=O)CCOc1ccccc1CNCC(O)c1cc(Br)cs1 (stereo not given) | 36 nM | 
19 | COc1ccccc1CNCC(O)c1cccc(C(F)(F)F)c1 (stereo not given) | 160 nM | 
20 | COc1ccccc1CNCC(O)c1cccc(Br)c1 (stereo not given) | 110 nM | 
21 | COc1ccccc1CNCC(O)c1cccc(OC(F)(F)F)c1 (stereo not given) | 190 nM | 
22 | Cc1ccccc1CNCC(O)c1cccc(C(F)(F)F)c1 (stereo not given) | 790 nM | 

Now from value to molecule, other results behind:

Row | IC50 [1] | Compound | other results
23 | 18 nM | C=CCOc1ccccc1CNCC(O)c1cc(Br)cs1 (stereo not given) | 
24 | 2500 nM | O=C(O)c1ccccc1CNCC(O)c1cccc(C(F)(F)F)c1 (stereo not given) | 
25 | 83 nM | COc1cccc(C(O)CNCc2ccccc2OCc2ccccc2)c1 (stereo not given) | 
26 | 43 nM | O=C(O)CCCOc1ccccc1CNCC(O)c1cc(Br)cs1 (stereo not given) | 
27 | 43 nM | OC(CNCc1ccccc1OCc1ccccn1)c1cc(Br)cs1 (stereo not given) | 
28 | 31 nM | OC(CNCc1ccccc1OCc1ccccc1)c1cccc(Cl)c1 (stereo not given) | 
29 | 250 nM | O=C1c2ccccc2C(=O)N1CCOc1ccccc1CNCC(O)c1cc(Br)cs1 (stereo not given) | 
30 | 8 nM | OCCOc1ccccc1CNCC(O)c1cc(Br)cs1 (stereo not given) | 
31 | > 10000 nM | COc1ccccc1CNCC(O)c1cccc(OCc2ccccc2)c1 (stereo not given) | 
32 | 10 nM | OC(CNCc1ccccc1OCc1ccccc1)c1cc(Br)cs1 (stereo not given) | IC50 [2]: 1500 nM; IC50 [3]: 280 nM
33 | 35 nM | COCOc1ccccc1CNCC(O)c1cc(Br)cs1 (stereo not given) | 
34 | 58 nM | O=C(O)CCOc1ccccc1CNCC(O)c1cc(Br)cs1 (stereo not given) | 
35 | 18 nM | OC(CNCc1ccccc1OCc1cccnc1)c1cc(Br)cs1 (stereo not given) | 
36 | > 1000 nM | OCCOc1ccccc1CNC[C@H](O)c1cc(Br)cs1 | IC50 [2]: > 1000 nM; IC50 [3]: > 1000 nM
37 | 3.7 nM | OCCOc1ccccc1CNC[C@@H](O)c1cc(Br)cs1 | IC50 [2]: 56 nM; IC50 [3]: 190 nM
38 | > 10000 nM | OC(CNCc1ccccc1OCc1ccccc1)c1cc(C(F)(F)F)cc(C(F)(F)F)c1 (stereo not given) | 
39 | 220 nM | NCCOc1ccccc1CNCC(O)c1cc(Br)cs1 (stereo not given) | 
40 | 16 nM | OC(CNCc1ccccc1OCc1ccncc1)c1cc(Br)cs1 (stereo not given) | IC50 [6]: 90000 nM
41 | 26 nM | CS(=O)(=O)c1ccc(COc2ccccc2CNCC(O)c2cc(Br)cs2)cc1 (stereo not given) | 
42 | 26 nM | OC(CNCc1ccccc1OCc1nc2ccccc2[nH]1)c1cc(Br)cs1 (stereo not given) | IC50 [2]: 150 nM; IC50 [3]: 250 nM
43 | 120 nM | OC(CNCc1ccccc1Oc1ccccc1)c1cc(Br)cs1 (stereo not given) | 
44 | 50 nM | OC(CNCc1ccccc1OCc1ccccc1)c1cccc(C(F)(F)F)c1 (stereo not given) | 
45 | 49 nM | N#CCOc1ccccc1CNCC(O)c1cc(Br)cs1 (stereo not given) | 
46 | 42 nM | NC(=O)COc1ccccc1CNCC(O)c1cc(Br)cs1 (stereo not given) | 
47 | 570 nM | OCc1cccc(C(O)CNCc2ccccc2OCc2ccccc2)c1 (stereo not given) | 
48 | 32 nM | OC(CNCc1ccccc1OCc1ccccc1)c1cccc(I)c1 (stereo not given) | 
49 | 69 nM | O=C1c2ccccc2C(=O)N1CCCCOc1ccccc1CNCC(O)c1cc(Br)cs1 (stereo not given) | 
